This data set is described as follows: Toxicity liver stage against HepG2, at 10uM. The data set is classed as cell-based. Details: test concentration 10 uM, cell line HepG2-A16-CD81EGFP. As to conditions: human, HepG2-A16-CD81EGFP cells; read-out: INHIBITION
In short, it runs like this:
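Uninfected HepG2-A16-CD81EGFP cells, 3 × 10^3 per well, 1536-well, plated on prespotted compound at 10 μM final, parasite-free screening media added to match infected plates; puromycin 10 μM positive, DMSO 0.5% negative; run in parallel with 48 h PbLuc assay at 37 °C, 5% CO2; viability by CellTiter-Glo luminescence, normalized to controls.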
Regarding `O[C@@H]1C[C@@H](c2nc(-c3ccccc3)no2)N(C2CCOCC2)C1`, the cytotoxicity at 10 µM was -1.83%.

Consider `Cc1ccc(CN[C@@H]2CO[C@H](CNS(=O)(=O)c3ccccc3)[C@H]2O)cc1`, for which the cytotoxicity at 10 µM was -10.1%.

For the molecule `COc1ccc(Nc2nc(N)c(C(C)=O)s2)cc1OC`, the cytotoxicity at 10 µM worked out at 1.8%.

As for `Cc1cc(N2CCCC2)nc(N(C)CCO)c1C#N`, the cytotoxicity at 10 µM stood at 0.252%.

On to `Cc1cccc(N2CCN(S(=O)(=O)CCN)CC2)c1`, for which the cytotoxicity at 10 µM was determined as 0.0723%.

As to `O=S(=O)(NCC1CCN(c2cnccn2)CC1)C1CC1`, the cytotoxicity at 10 µM was determined as 11.3%.

In the case of `O=C(Cn1ccc2ccccc21)Nc1cc(N2CCCC2)ncn1`, the cytotoxicity at 10 µM is 4.24%.

On to `O=C(CSC1CCCC1)N1CCN(c2ccc(-n3cncn3)nn2)CC1`, for which the cytotoxicity at 10 µM was determined as 6.93%.

`CCN(C)C(=O)c1ncn2c(C3CCN(S(C)(=O)=O)CC3)ccnc12`: the cytotoxicity at 10 µM is -3.68%.

As for `CC(=O)N1CCC2(CC1)C(=O)N(C)c1c(F)cccc12`, the cytotoxicity at 10 µM was -11.2%.

On to `CCOC(=O)c1ccc(NC(=O)c2c(O)nc3c(c2O)CCCC3)cc1`, for which the cytotoxicity at 10 µM came out at 8.46%.

For the molecule `Cc1cccc(NC(=O)Cc2cnc3n(C)c(=O)[nH]c(=O)n23)c1`, the cytotoxicity at 10 µM was -5.17%.

For `O=C(c1ccnnc1)N1CCC2(CC1)CC(N1CCOCC1)C2`, the cytotoxicity at 10 µM worked out at 6.97%.

As for `CC(C)(C)NC(=O)c1ccn(COc2ccccc2Cl)n1`, the cytotoxicity at 10 µM is 10.7%.

As for `CSc1ccc(CNc2n[nH]c(C)n2)cc1`, the cytotoxicity at 10 µM is -3.58%.

With `CCn1cc(NC(=O)c2c(C)nn(C)c2C)c(C(N)=O)n1`, the cytotoxicity at 10 µM came to 0.946%.

As to `CCOCCCNc1ncc(-c2onc(C)c2C)c(-c2ccco2)n1`, the cytotoxicity at 10 µM was 10.2%.

Consider `CN(C)C(=O)C1CCc2nnc(CNC(=O)c3ccc(Cl)cc3Cl)n21` (stereo unspecified), for which the cytotoxicity at 10 µM is 7.61%.

With `CC(C)(C)n1cc(C#N)cc1NC(=O)CCS(=O)(=O)C1CCCC1`, the cytotoxicity at 10 µM was -0.935%.

For `CC(C)CCN1CCN(c2ncnc3nc(N)ccc23)CC1`, the cytotoxicity at 10 µM was found to be 11.5%.

For the molecule `CC(C(N)=O)N1CCN(c2ncc(Cl)cn2)CC1` (stereo unspecified), the cytotoxicity at 10 µM is -1.26%.

Turning to `Cc1nn(C)c(Cl)c1C(=O)NCC1(C(N)=O)CCOCC1`, the cytotoxicity at 10 µM amounted to 1.64%.

`CCCc1nnc(SCC(=O)Nc2cc(C(C)(C)C)nn2C)[nH]1`: the cytotoxicity at 10 µM was determined as 10.7%.

For the molecule `CC(C)(C)NC(=O)N1CCN2C(=O)OCC2C1` (stereo unspecified), the cytotoxicity at 10 µM was -1.96%.

As for `O=C(NC1CCN(c2ccccc2OC(F)F)C1)c1cccnc1` (stereo unspecified), the cytotoxicity at 10 µM was determined as 6.89%.

As to `CCSc1cc(C(=O)NC2CCN(C(=O)c3ccncc3)CC2)ccn1`, the cytotoxicity at 10 µM was 5.88%.

With `CC(C)(C)C(=O)NCCCC(=O)NC(C)(C)c1ccc2c(c1)OCO2`, the cytotoxicity at 10 µM turned out to be 12.1%.

Turning to `O=C(CCCn1cncn1)NC1(c2cccc(Br)c2)CC1`, the cytotoxicity at 10 µM came out at 9.57%.

As to `CCc1cnc(CN(C)C2CCN(CC3CCN(C(C)=O)CC3)C2)o1` (stereo unspecified), the cytotoxicity at 10 µM worked out at 4.84%.

Consider `N#Cc1ccccc1N1CCC(Nc2nccnc2C#N)CC1`, for which the cytotoxicity at 10 µM was 12.9%.

Consider `O=S(=O)(NCC1CCOC1)N1CCc2ccccc2C1` (stereo unspecified), for which the cytotoxicity at 10 µM is -4.06%.

Turning to `CNC(=O)c1cccc(NC(=O)CN2CCN(S(C)(=O)=O)CC2)c1`, the cytotoxicity at 10 µM amounted to 1.82%.

Consider `CS(=O)(=O)NC[C@H]1OC[C@@H]2CN(Cc3cccnc3)CC[C@@H]21`, for which the cytotoxicity at 10 µM was found to be 12.7%.

With `Cc1cc2nc(C(C)C)cc(N(C)CC3CCN(C(C)C)C3)n2n1` (stereo unspecified), the cytotoxicity at 10 µM was found to be 7.26%.

Consider `COc1cc(C(=O)N2CC(Oc3ccccc3Cl)C2)ccn1`, for which the cytotoxicity at 10 µM was -3.52%.

Turning to `CC(C)CN1CC(c2nc(-c3ccc(F)cc3)c[nH]2)CC1=O` (stereo unspecified), the cytotoxicity at 10 µM came out at 6.8%.

On to `O=C(O)c1cc(-c2ccoc2)cc(S(=O)(=O)NC2CC2)c1`, for which the cytotoxicity at 10 µM is -2.18%.

Consider `NC(=O)CN1CCCC(C(=O)N2CCC(Oc3ncccn3)CC2)C1` (stereo unspecified), for which the cytotoxicity at 10 µM is -41.6%.

For `O=C(C1CCOc2ccccc2C1)N1Cc2cnn(CCO)c2C1` (stereo unspecified), the cytotoxicity at 10 µM is 4.61%.

As for `CCCS(=O)(=O)N1CCCC(CCC(=O)N(C)CCc2ccccn2)C1` (stereo unspecified), the cytotoxicity at 10 µM is 5.02%.

Take `CCc1oc(C(=O)NCCNS(C)(=O)=O)cc1CN1CCCC1`: the cytotoxicity at 10 µM was found to be 5.53%.

`O=C(O)c1ccnc(-c2ccnc(COc3ccccc3Cl)n2)c1`: the cytotoxicity at 10 µM was -9.86%.

Take `Cc1nc(N2CCOc3ccc(CO)cc3C2)c2c(C)noc2n1`: the cytotoxicity at 10 µM amounted to 2.18%.

As for `CCCNc1ncc(CN2CCC3(CC2)CNC(=O)C3)cn1`, the cytotoxicity at 10 µM was -7.07%.

Regarding `CCc1ncc2c(n1)CN(C(=O)Cc1cc(OC)cc(OC)c1)C2`, the cytotoxicity at 10 µM amounted to 2.78%.

Regarding `CC(C)N1CCCC(C(=O)NCCCc2cnn(C)c2)C1` (stereo unspecified), the cytotoxicity at 10 µM amounted to 17.1%.

`COc1ccc2nc(CNC(=O)c3cc(C(C)C)on3)[nH]c2c1`: the cytotoxicity at 10 µM amounted to 0.0964%.

Turning to `CCn1cnnc1CCNC(=O)CCNC(=O)c1ccccc1F`, the cytotoxicity at 10 µM came to 4.49%.

Regarding `O=C(O)[C@@H]1CN(Cc2cc3c(cc2Cl)OCO3)C[C@H]1C1CC1`, the cytotoxicity at 10 µM turned out to be 0.0851%.

As for `Cc1ccc(O)c(CN(Cc2ccccc2)Cc2nccs2)n1`, the cytotoxicity at 10 µM was found to be 0.31%.

In the case of `COCCNc1nc2c(c(N3CCn4nc(C)cc4C3)n1)CCNCC2`, the cytotoxicity at 10 µM amounted to 7.8%.

Regarding `COc1nc2c(cc1C(=O)NCCc1nc(C)c(C(=O)O)s1)CCC2`, the cytotoxicity at 10 µM came to 13.3%.

As for `CC(C)Cc1ncc2c(n1)CN(C(=O)c1ccc(CN3CCCC3)o1)C2`, the cytotoxicity at 10 µM is -1.66%.

Regarding `O=C(CN1CCOC(Cn2cccn2)C1)NCc1ccco1` (stereo unspecified), the cytotoxicity at 10 µM is -14.6%.

As for `Cc1cc(C)c(CNC(=O)NCc2ccc(F)cc2)c(=O)[nH]1`, the cytotoxicity at 10 µM is -6.34%.

In the case of `CN(CC(=O)NC1(C)CCS(=O)(=O)C1)Cc1ccc(F)c(F)c1` (stereo unspecified), the cytotoxicity at 10 µM was -1.55%.

As for `Cc1nn(C)c(N(C)C)c1CNCc1ccc(OCCN(C)C)cc1`, the cytotoxicity at 10 µM was -4.89%.

In the case of `O=C(c1sccc1C1CC1)N1CCN(CC(F)(F)F)CC1`, the cytotoxicity at 10 µM was -1.58%.

Regarding `O=C(O)c1cc(S(=O)(=O)Nc2cc(Cl)ccc2F)cc2c1OCCO2`, the cytotoxicity at 10 µM was -18.7%.

On to `N#Cc1ccc(OCCNCCn2cccn2)cc1`, for which the cytotoxicity at 10 µM was -4.11%.

Turning to `O=C(CCCNc1ncccn1)N1CCCC(n2cncn2)C1` (stereo unspecified), the cytotoxicity at 10 µM was -4.56%.

With `O=C1CC2(CCCNC2)C(=O)N1Cc1ccccc1` (stereo unspecified), the cytotoxicity at 10 µM was 12.1%.

Regarding `O=C(C[C@@H]1COC[C@H]2CN(C3CCC3)C[C@@H]12)NCc1cccnc1`, the cytotoxicity at 10 µM was 12.9%.

Regarding `CN1CCc2c(CNc3ncccn3)n[nH]c2C1`, the cytotoxicity at 10 µM is -3.21%.

With `N#Cc1cccc(CN2CC3(CCCCN3c3cncnc3)CC2=O)c1` (stereo unspecified), the cytotoxicity at 10 µM is 2.53%.

With `CCN(CC)Cc1cnc2n1CCN(Cc1c(C)noc1C)CC2`, the cytotoxicity at 10 µM turned out to be 11.2%.

Consider `CNC(=O)COC1COC2(CCN(c3ncccn3)CC2)C1` (stereo unspecified), for which the cytotoxicity at 10 µM was -3.4%.

Turning to `CN(C)[C@@H]1CCN(S(=O)(=O)C2CC2)[C@H]1Cc1ccccc1`, the cytotoxicity at 10 µM was -7.46%.

As for `CCc1ccc2c(C3CN(CC4CCC4)C3)ncn2c1`, the cytotoxicity at 10 µM came out at 7.11%.

For `O=C1C[C@@H]2CC[C@H](CN1)N2C1CCSCC1`, the cytotoxicity at 10 µM came to 0.915%.

With `O=C(CCC1CCCC1)N1C[C@@H]2CC[C@H]1CN(Cc1ccncc1)C2`, the cytotoxicity at 10 µM is -3.76%.

The values above are taken from ChEMBL document CHEMBL4513216, “Probing the Open Global Health Chemical Diversity Library for Multistage-Active Starting Points for Next-Generation Antimalarials” (ACS Infect Dis, 2020).
